In ChEMBL document CHEMBL1123771, “Synthesis and structure-activity relationships of potent new angiotensin converting enzyme inhibitors containing saturated bicyclic amino acids” (J Med Chem, 1987):
Blank lines part the entries; values can stand above or below the molecule they belong to.

Assays:
Rattus norvegicus [1] = assay: Maximum change in mean aortic blood pressure in conscious renal 2-kidney/1-clip goldblatt hypertensive rat at a dose 30 mg/kg administered orally at 8h; 4 animals tested; format: functional, Artery; settings: route oral
Summary of the method: (§1)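 Male Sprague–Dawley rats, 4 weeks old, given a silver clip (0.2-mm gap) on the left renal artery with the other kidney intact. Hypertension developed over 4–8 weeks, then rats (280–320 g) were aortic-cannulated; only those with mean pressure >160 mmHg were used. Oral dosing. One-minute running averages were logged every 30 min. Results are mean ± 1 SEM, from 3–5 rats.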

[2] = molecular target: T1, Angiotensin-converting enzyme (Rattus norvegicus, UniProt P47820); assay: Inhibition of rat Angiotensin I converting enzyme (ACE), using Hip-Gly-Gly as synthetic substrate.
T1 sequence (P47820 whole entry): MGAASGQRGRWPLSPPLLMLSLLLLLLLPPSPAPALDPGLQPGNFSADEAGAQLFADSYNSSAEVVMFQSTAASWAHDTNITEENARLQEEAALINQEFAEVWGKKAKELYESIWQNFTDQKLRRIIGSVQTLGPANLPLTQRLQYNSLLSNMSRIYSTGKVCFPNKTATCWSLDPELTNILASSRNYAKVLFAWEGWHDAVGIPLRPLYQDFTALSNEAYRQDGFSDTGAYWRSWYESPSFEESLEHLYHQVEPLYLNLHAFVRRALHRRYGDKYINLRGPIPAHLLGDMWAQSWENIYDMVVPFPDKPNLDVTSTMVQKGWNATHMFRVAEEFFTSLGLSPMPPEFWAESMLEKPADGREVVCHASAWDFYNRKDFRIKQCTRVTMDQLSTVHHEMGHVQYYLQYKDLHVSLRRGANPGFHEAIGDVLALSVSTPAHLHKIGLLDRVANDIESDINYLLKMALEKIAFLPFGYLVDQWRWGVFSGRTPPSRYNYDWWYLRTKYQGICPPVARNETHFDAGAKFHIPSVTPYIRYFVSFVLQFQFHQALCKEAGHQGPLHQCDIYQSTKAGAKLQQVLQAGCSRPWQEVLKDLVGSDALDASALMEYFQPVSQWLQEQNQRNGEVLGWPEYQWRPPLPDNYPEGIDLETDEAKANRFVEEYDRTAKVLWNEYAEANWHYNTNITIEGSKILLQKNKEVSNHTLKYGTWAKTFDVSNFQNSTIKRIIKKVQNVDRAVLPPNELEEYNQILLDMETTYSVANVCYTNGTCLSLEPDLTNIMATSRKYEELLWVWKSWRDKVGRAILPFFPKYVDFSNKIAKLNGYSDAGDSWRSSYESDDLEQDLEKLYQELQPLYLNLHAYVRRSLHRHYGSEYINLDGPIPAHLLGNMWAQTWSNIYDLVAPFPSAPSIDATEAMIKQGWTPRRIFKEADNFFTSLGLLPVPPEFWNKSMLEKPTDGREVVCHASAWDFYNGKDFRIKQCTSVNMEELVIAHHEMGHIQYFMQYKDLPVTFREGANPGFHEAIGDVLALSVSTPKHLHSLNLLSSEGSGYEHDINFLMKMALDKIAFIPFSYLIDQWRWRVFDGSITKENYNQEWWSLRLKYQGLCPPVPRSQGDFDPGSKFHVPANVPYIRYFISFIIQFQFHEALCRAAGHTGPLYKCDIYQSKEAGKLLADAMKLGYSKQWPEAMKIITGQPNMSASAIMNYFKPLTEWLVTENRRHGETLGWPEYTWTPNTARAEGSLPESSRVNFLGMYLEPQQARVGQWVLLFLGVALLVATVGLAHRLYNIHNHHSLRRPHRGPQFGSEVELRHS
Summary of the method: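 Radioassay of converting-enzyme activity with Hip-Gly-Gly as substrate; compounds dissolved at 2–5 mg/mL in Me2SO, then diluted to test concentrations in pH 8 buffer (0.05 M Hepes, 0.1 M NaCl, 0.6 M Na2SO4).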

Rattus norvegicus [3] = assay: Mean aortic base line blood pressure in conscious renal 2-kidney/1-clip goldblatt hypertensive rat at a dose 30 mg/kg administered orally; format: functional, Artery; settings: route oral
Rattus norvegicus [4] = assay: Mean aortic base line blood pressure in conscious renal 2-kidney/1-clip goldblatt hypertensive rat at a dose 0.3 mg/kg administered orally; format: functional, Artery; settings: route oral
Rattus norvegicus [5] = assay: Mean aortic base line blood pressure in conscious renal 2-kidney/1-clip goldblatt hypertensive rat at a dose 1.0 mg/kg administered orally; format: functional, Artery; settings: route oral; summary of the method: as §1
Rattus norvegicus [6] = assay: Maximum change in mean aortic blood pressure in conscious renal 2-kidney/1-clip goldblatt hypertensive rat at a dose 0.1 mg/kg administered orally at 10h; 4 animals tested; format: functional, Artery; settings: route oral; summary of the method: as §1
Rattus norvegicus [7] = assay: Maximum change in mean aortic blood pressure in conscious renal 2-kidney/1-clip goldblatt hypertensive rat at a dose 1.0 mg/kg administered orally at 3 hr; 4 animals tested; format: functional, Artery; settings: route oral; summary of the method: as §1
Rattus norvegicus [8] = assay: Maximum change in mean aortic blood pressure in conscious renal 2-kidney/1-clip goldblatt hypertensive rat at a dose 30 mg/kg administered orally at 6 h; 4 animals tested; format: functional, Artery; settings: route oral
Rattus norvegicus [9] = assay: Mean aortic base line blood pressure in conscious renal 2-kidney/1-clip goldblatt hypertensive rat at a dose 10 mg/kg administered orally; format: functional, Artery; settings: route oral; summary of the method: as §1
Rattus norvegicus [10] = assay: Maximum change in mean aortic blood pressure in conscious renal 2-kidney/1-clip goldblatt hypertensive rat at a dose 0.3 mg/kg administered orally at 5h; 4 animals tested; format: functional, Artery; settings: route oral; summary of the method: as §1
Rattus norvegicus [11] = assay: Mean aortic base line blood pressure in conscious renal 2-kidney/1-clip goldblatt hypertensive rat at a dose 0.1 mg/kg administered orally; format: functional, Artery; settings: route oral; summary of the method: as §1
Rattus norvegicus [12] = assay: Maximum change in mean aortic blood pressure in conscious renal 2-kidney/1-clip goldblatt hypertensive rat at a dose 3 mg/kg administered orally at 8h; 5 animals tested; format: functional, Artery; settings: route oral; summary of the method: as §1
Rattus norvegicus [13] = assay: Mean aortic base line blood pressure in conscious renal 2-kidney/1-clip goldblatt hypertensive rat at a dose 3 mg/kg administered orally; format: functional, Artery; settings: route oral; summary of the method: as §1
Rattus norvegicus [14] = assay: Maximum change in mean aortic blood pressure in conscious renal 2-kidney/1-clip goldblatt hypertensive rat at a dose 30 mg/kg administered orally at 5h; 5 animals tested; format: functional, Artery; settings: route oral; summary of the method: as §1
Rattus norvegicus [15] = assay: Maximum change in mean aortic blood pressure in conscious renal 2-kidney/1-clip goldblatt hypertensive rat at a dose 10 mg/kg administered orally at 3 hr; 5 animals tested; format: functional, Artery; settings: route oral; summary of the method: as §1
Rattus norvegicus [16] = assay: Maximum change in mean aortic blood pressure in conscious renal 2-kidney/1-clip goldblatt hypertensive rat at a dose 30 mg/kg administered orally at 8h; 3 animals tested; format: functional, Artery; settings: route oral
Summary of the method: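 Male Sprague–Dawley rats made hypertensive at 4 weeks old by silver clip (0.2-mm gap) on left renal artery, contralateral kidney intact; 4–8 weeks development, cannulated (280–320 g), only mean aortic pressure >160 mmHg used. Oral dosing; 1-min running-average aortic pressure and heart rate logged every 30 min; maximum change from base line, mean ± SEM.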

SMILES: O=C(NC(Cc1ccccc1)C(=O)CCC(=O)N1C(C(=O)O)CC2CCCCC21)c1ccccc1 (stereo unspecified)
Mean aortic blood pressure (Rattus norvegicus [1]): -27 mmHg
IC50 [2]: 11 nM
Mean aortic blood pressure (Rattus norvegicus [3]): 169 mmHg

SMILES: O=C(O)C1Cc2ccccc2N1C(=O)CCS (stereo unspecified)
IC50 [2]: 140 nM

SMILES: CC(=O)SCCC(=O)N1[C@H](C(=O)O)C[C@@H]2CCCC[C@@H]21 (stereo in doubt; 8c)
IC50 [2]: 480 nM

SMILES: CC(CSC(=O)c1ccccc1)C(=O)N1[C@H](C(=O)O)C[C@@H]2CCCC[C@@H]21 (stereo partly specified)
IC50 [2]: 540 nM

SMILES: CC(=O)SCC(C)C(=O)N1C(=O)C2CCCCC2C1C(=O)O (stereo unspecified)
IC50 [2]: 300 nM

SMILES: CCOC(=O)C(CCc1ccccc1)NC(C)C(=O)N1[C@H](C(=O)O)C[C@@H]2CCCC[C@@H]21.Cl (stereo in doubt; 11a)
Mean aortic blood pressure (Rattus norvegicus [4]): 191 mmHg
Mean aortic blood pressure (Rattus norvegicus [5]): 190 mmHg
Mean aortic blood pressure (Rattus norvegicus [6]): -52 mmHg
Mean aortic blood pressure (Rattus norvegicus [3]): 185 mmHg
Mean aortic blood pressure (Rattus norvegicus [7]): -72 mmHg
Mean aortic blood pressure (Rattus norvegicus [8]): -102 mmHg
Mean aortic blood pressure (Rattus norvegicus [9]): 197 mmHg
Mean aortic blood pressure (Rattus norvegicus [10]): -73 mmHg
Mean aortic blood pressure (Rattus norvegicus [11]): 185 mmHg

SMILES: O=C(O)[C@@H]1CCCN1C(=O)CCS
IC50 [2]: 820 nM

SMILES: O=C1SCCC(=O)N2C1CC1CCCCC12 (stereo unspecified)
IC50 [2]: 7 nM

SMILES: O=C(O)[C@@H]1C[C@@H]2CCCC[C@@H]2N1C(=O)CCS (stereo in doubt; 8b)
Mean aortic blood pressure (Rattus norvegicus [12]): -73 mmHg
IC50 [2]: 13 nM
Mean aortic blood pressure (Rattus norvegicus [13]): 198 mmHg
Mean aortic blood pressure (Rattus norvegicus [3]): 198 mmHg
Mean aortic blood pressure (Rattus norvegicus [14]): -91 mmHg
Mean aortic blood pressure (Rattus norvegicus [9]): 198 mmHg
Mean aortic blood pressure (Rattus norvegicus [15]): -89 mmHg

SMILES: CCOC(=O)C(CCc1ccccc1)NC(C)C(=O)N1C(=O)CCC1C(=O)O (stereo unspecified)
IC50 [2]: 63 nM

SMILES: C1CCC(NC2CCCCC2)CC1.CC(CS)C(=O)N1C(=O)C2CCCCC2C1C(=O)O (stereo unspecified)
Mean aortic blood pressure (Rattus norvegicus [3]): 192 mmHg
Mean aortic blood pressure (Rattus norvegicus [16]): -100 mmHg

SMILES: CC(=O)SCCC(=O)N1[C@H](C(=O)O)C[C@@H]2CCCC[C@@H]21 (stereo in doubt; 8a)
IC50 [2]: 560 nM

IC50 [2]: 35000 nM
SMILES: CC(=O)SCC(C)C(=O)N1[C@H](C(=O)O)C[C@@H]2CCCC[C@@H]21 (stereo in doubt; 9b)

IC50 [2]: 160 nM
SMILES: CC(=O)SCC(C)C(=O)N1[C@H](C(=O)O)C[C@@H]2CCCC[C@@H]21 (stereo in doubt; 9a)
